Experimental data gathered from unrelated publications.
Lines come from different studies, so protocols differ.
Adora1: Adenosine receptor A1 (Adora1, Rattus norvegicus, UniProt P25099)
PKN1: Serine/threonine-protein kinase N1 (PKN1, Homo sapiens, UniProt Q16512)
Melanocortin receptor 5: Melanocortin receptor 5 (Mus musculus, UniProt P41149)
gyrB: DNA gyrase subunit B (gyrB, Escherichia coli, UniProt P0AES6)
CA9: Carbonic anhydrase 9 (CA9, Homo sapiens, UniProt Q16790)
GRM4: Metabotropic glutamate receptor 4 (GRM4, Homo sapiens, UniProt Q14833)

CCCCN1CCCn2c1nc1c2c(=O)n(CCC)c(=O)n1CCC
Ki (Adora1; ligand displacement; radioligand; cell membranes): 0.28 µM

CC(C)NC[C@@H](C(=O)N1CCN(c2ncnc3c2[C@H](C)C[C@H]3O)CC1)c1ccc(Cl)cc1
IC50 (PKN1; enzyme activity; inhibitor): 0.03 µM

Cc1cnc(-c2ccc(-c3ccc(NC(=O)Nc4c(F)cc(F)cc4F)cc3F)c3c2C(=O)NC3)[nH]1
Kd (Serine/threonine-protein kinase 26 (STK26, Homo sapiens, UniProt Q9P289); binding; competition with immobilised ligand): 0.0082 µM

CSCC[C@H](NC(=O)[C@@H](NC(=O)[C@@H](N)Cc1ccc(O)cc1)C(C)C)C(=O)NCC(=O)N[C@@H](Cc1c[nH]cn1)C(=O)N[C@@H](Cc1ccccc1)C(=O)N[C@@H](CCCNC(=N)N)C(=O)N[C@@H](Cc1c[nH]c2ccccc12)C(=O)N[C@@H](CC(=O)O)C(=O)N[C@@H](CCCNC(=N)N)C(=O)N[C@@H](Cc1ccccc1)C(=O)O
EC50 (Melanocortin receptor 5; reporter gene; agonist): 0.13 µM

CNc1cccc2cc(C(=O)NCCc3ccc(C(=O)O)cc3)c(=O)[nH]c12
Kd (gyrB; binding; ITC): 0.023 µM

CC(C)CC(C)N1CCCn2c1nc1c2c(=O)n(C)c(=O)n1C (centres unmarked)
Ki (Adora1; ligand displacement; radioligand; cell membranes): > 25 µM

CCCCNc1ncc2c(-c3ccc(CN4CCN(C)CC4)cc3)cn([C@H]3CC[C@H](O)CC3)c2n1
IC50 (PKN1; enzyme activity; inhibitor): 0.053 µM

N=C(N)NCCC[C@H](NC(=O)[C@H](CC(=O)O)NC(=O)[C@H](Cc1c[nH]c2ccccc12)NC(=O)[C@H](CCCNC(=N)N)NC(=O)[C@H](Cc1ccccc1)NC(=O)[C@H](Cc1c[nH]cn1)NC(=O)CN)C(=O)N[C@@H](Cc1ccccc1)C(=O)NCC(=O)O
EC50 (Melanocortin receptor 5; reporter gene; agonist): 0.29 µM

O=C(O)c1cccc(CCNC(=O)c2cc3ccccc3[nH]c2=O)c1
Kd (gyrB; binding; ITC): 1.4 µM

CC(NC(=O)C(C)N1CCN(C(=O)c2cccc(O)c2)CC1)c1ccc(S(N)(=O)=O)cc1 (centres unmarked)
IC50 (CA9; enzyme activity; inhibitor): 0.75 µM

CSCC[C@H](NC(=O)[C@@H](N)Cc1ccc(O)cc1)C(=O)N[C@@H](Cc1c[nH]cn1)C(=O)N[C@@H](Cc1ccccc1)C(=O)N[C@@H](CCCNC(=N)N)C(=O)N[C@@H](Cc1c[nH]c2ccccc12)C(=O)N[C@@H](Cc1ccccc1)C(=O)O
EC50 (Melanocortin receptor 5; reporter gene; agonist): 1.1 µM

NS(=O)(=O)c1ccc(NC(=O)NCc2cccc(NC(=O)C3CC3)c2)cc1
IC50 (CA9; enzyme activity; inhibitor): 0.055 µM

CC(C)N1CCCn2c1nc1c2c(=O)n(C)c(=O)n1C
Ki (Adora1; ligand displacement; radioligand; cell membranes): > 25 µM

Cc1ccc(C)c(OCCCC(C)(C)C(=O)O)c1
EC50 (Peroxisome proliferator-activated receptor alpha (Ppara, Mus musculus, UniProt P23204); reporter gene; agonist; luciferase): 111 µM

CO[C@@]1(NC(=O)C2SC(=C(C(N)=O)C(=O)O)S2)C(=O)N2C(C(=O)O)=C(CSc3nnnn3C)CS[C@@H]21 (some centres unmarked)
Kd (Phosphatidylethanolamine-binding protein 1 (Homo sapiens, UniProt P30086); binding): 35.8 µM

N=C(N)NCCC[C@H](NC(=O)[C@H](CC(=O)O)NC(=O)[C@H](Cc1c[nH]c2ccccc12)NC(=O)[C@H](CCCNC(=N)N)NC(=O)[C@H](Cc1ccccc1)NC(=O)[C@@H](N)Cc1c[nH]cn1)C(=O)N[C@@H](Cc1ccccc1)C(=O)O
EC50 (Melanocortin receptor 5; reporter gene; agonist): 1.87 µM

CN(Cc1ccc(C(=O)O)cc1NC(=O)c1cc2ccccc2[nH]c1=O)C1CCCCC1
Kd (gyrB; binding; ITC): 3.9 µM

Cc1cc(C)cc(C(=O)N2CCCC(C(=O)N(C)C(C)c3ccc(S(N)(=O)=O)cc3)C2)c1 (centres unmarked)
IC50 (CA9; enzyme activity; inhibitor): 0.06 µM

Cc1cccnc1C(=O)Nc1ccc(N2C(=O)c3ccccc3C2=O)c(Cl)c1
EC50 (GRM4; calcium signal; agonist): > 10 µM

CNc1cccc2cc(C(=O)Nc3cccc(C(=O)O)c3)c(=O)[nH]c12
Kd (gyrB; binding; ITC): 0.023 µM

O=C(Nc1ccc(N2C(=O)c3ccccc3C2=O)c(Cl)c1)c1ncccc1O
EC50 (GRM4; calcium signal; agonist): 0.13 µM

CSCC[C@H](NC(=O)[C@@H](NC(=O)[C@@H](N)Cc1ccc(O)cc1)C(C)C)C(=O)NCC(=O)N[C@@H](Cc1c[nH]cn1)C(=O)N[C@@H](Cc1ccccc1)C(=O)N[C@@H](CCCNC(=N)N)C(=O)N[C@@H](Cc1c[nH]c2ccccc12)C(=O)N[C@@H](CC(=O)O)C(=O)O
EC50 (Melanocortin receptor 5; reporter gene; agonist): 0.073 µM

C=CCN1CCCn2c1nc1c2c(=O)n(C)c(=O)n1C
Ki (Adora1; ligand displacement; radioligand; cell membranes): 4.4 µM

O=C(O)c1cccc(NC(=O)c2cc3ccccc3[nH]c2=O)c1
Kd (gyrB; binding; ITC): 7 µM

CCC(C)N1CCCn2c1nc1c2c(=O)n(C)c(=O)n1C (centres unmarked)
Ki (Adora1; ligand displacement; radioligand; cell membranes): ≥ 25 µM

Cc1nn(-c2ccccc2)c(C)c1C1COCCN1C(=O)c1ccc(Cl)c(S(N)(=O)=O)c1 (centres unmarked)
IC50 (CA9; enzyme activity; inhibitor): 0.155 µM

N=C(N)NCCC[C@H](NC(=O)[C@@H](N)CC(=O)O)C(=O)N[C@@H](Cc1ccccc1)C(=O)O
EC50 (Melanocortin receptor 5; reporter gene; agonist): > 100 µM

NS(=O)(=O)c1ccc(C(=O)N2CCCC(CNc3ccc(Cl)cc3)C2)cc1Cl (centres unmarked)
IC50 (CA9; enzyme activity; inhibitor): 0.206 µM

N=C(N)NCCC[C@H](NC(=O)[C@H](CC(=O)O)NC(=O)[C@H](Cc1c[nH]c2ccccc12)NC(=O)[C@@H](N)CCCNC(=N)N)C(=O)N[C@@H](Cc1ccccc1)C(=O)NCC(=O)O
EC50 (Melanocortin receptor 5; reporter gene; agonist): > 100 µM

NS(=O)(=O)c1ccc(NC(=O)COC(=O)c2ccccc2Nc2cccc(C(F)(F)F)c2)cc1
IC50 (CA9; enzyme activity; inhibitor): 0.087 µM

CNc1cccc2cc(C(=O)NCCc3cccc(C(=O)O)c3)c(=O)[nH]c12
Kd (gyrB; binding; ITC): 0.023 µM

Cn1cc(-c2ccc(N3CCN(C(=O)c4ccc(S(N)(=O)=O)c(Br)c4)CC3)c3cc[nH]c23)nn1
IC50 (CA9; enzyme activity; inhibitor): 0.0129 µM

N=C(N)NCCC[C@H](NC(=O)[C@H](CC(=O)O)NC(=O)[C@H](Cc1c[nH]c2ccccc12)NC(=O)[C@H](CCCNC(=N)N)NC(=O)[C@@H](N)Cc1ccccc1)C(=O)N[C@@H](Cc1ccccc1)C(=O)NCC(=O)O
EC50 (Melanocortin receptor 5; reporter gene; agonist): 13.5 µM

CNC(=O)c1cccc2oc(C(=O)NC3CCCN(CC(=O)Nc4ccc(S(N)(=O)=O)cc4)C3)cc12 (centres unmarked)
IC50 (CA9; enzyme activity; inhibitor): 0.0708 µM

CN(c1ccccc1CNc1nc(Nc2ccc3c(c2)CC(=O)N3)ncc1C(F)(F)F)S(C)(=O)=O
IC50 (PKN1; enzyme activity; inhibitor): 0.129 µM
